# Published values from different studies.
# Target: Maternal embryonic leucine zipper kinase (MELK, Homo sapiens, UniProt Q14680)
SMILES,test,conditions,measurement,result
Cn1cc(-c2cc(F)cc(N3CCn4c(cc5c4CCCC5)C3=O)c2CO)cc(Nc2ccc(N3CCN(C4COC4)CC3)cn2)c1=O,"enzyme activity, inhibitor",0.1 µM,inhibition,16%
Cn1cncc1[C@@](O)(COc1ccc(C#N)cc1-c1ccc(OC(F)(F)F)cc1)c1ccc(C#N)cc1,"cell-free assay, competition with immobilised ligand",1 µM,remaining binding,79%
CC(C)(C)c1cc(C=C(C#N)C#N)cc(Br)c1O,"enzyme activity, inhibitor",0.5 µM,remaining activity,91.6%
N#CC1(c2ccccn2)CCN(Cc2cc(C(=O)O)c(=O)n3ccccc23)CC1,"cell-free assay, competition with immobilised ligand",1 µM,remaining binding,55%
COc1cc(Nc2ncc(F)c(Nc3ccc4c(n3)NC(=O)C(C)(C)O4)n2)cc(OC)c1OC,"binding, competition with immobilised ligand",10 µM,inhibition,71%
O=c1[nH]c2ccccc2n1C1CCN(Cc2ccc(-c3[nH]c4cc5ncnc5cc4nc3-c3ccccc3)cc2)CC1,cell-free assay,0.5 µM,remaining signal,110%
Cc1nn(C)cc1-c1nc2c(N3CCN(Cc4ccc(Cl)cc4)CC3)c(Cl)cnc2[nH]1,"binding, competition with immobilised ligand",1 µM,remaining binding,100%
Cn1cc(-c2cccc(N3CCc4c(sc5c4CC(C)(C)C5)C3=O)c2CO)cc(Nc2ccncn2)c1=O,"enzyme activity, inhibitor",1 µM,inhibition,5%
COc1ncccc1-c1cnn2ccc(N3CCN(C(=O)OC(C)C)CC3)nc12,"binding, competition with immobilised ligand",1 µM,remaining binding,97%
